Screening data deposited in PubChem BioAssay by several laboratories.
HSF1 inhib: HSF1 inhibition; NIH3T3-HGL HSE-luciferase, MG132-induced, luminescence 8 h; stronger effect = lower value; activity change, negative = inhibition, % at 7.5 µM (by protocol); 0.77% of 300,000 active; AID 2098;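 active = more than half of replicate wells show activity change below -50%, luminescence cut by over half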;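 also: luciferase reports HSF-1 transcriptional activity via heat shock element; 0% = median of DMSO wells and -100% = zero luminescence signal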
DNA FID counter: fluorescent intercalator displacement, NS3 helicase counter-screen | DNA fluorescent intercalator displacement, fluorescence | inhibition, % at 7.9 µM | 0.17% of 290,000 active | AID 1845; in the data active = inhibition above about 37%;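 also: 0% = vehicle and 100% = reference compound; higher means more ethidium bromide displaced from hairpin DNA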
HSF-1 act: increases HSF-1 driven luciferase reporter signal; NIH3T3-HGL HSF-1 luciferase reporter, MG132, 8 h; 100% = twice DMSO control signal; activation, % at 9 µM; 1.7% of 300,000 active; AID 504408;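 active = mean replicate activation of at least 50% with a set share of replicates each reaching 50%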;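 also: 0% = median of the neutral control wells and 100% = twice that signal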
HCV core dimer: HCV core protein dimerization inhibition; TR-FRET GST/Flag-core106 dimerization, 1536-well; inhibition, % at 5 µM; 0.33% of 300,000 active; AID 1899;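 active = inhibition above the mean of all tested compounds plus 3 SD, set per screening campaign, cut at about 45% in these data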
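assay system = GST-tagged and Flag-tagged HCV core protein residues 1-106 | controls = unlabelled core106 and no-GST-core106 wells | incubation = compound-protein-antibody incubation 4 h at 22.5 °C | probe or stimulus = Eu donor and XL665 acceptor anti-tag antibodies | read-out = % inhibition based on acceptor/donor emission ratio | signal = TR-FRET 671 and 617 nm emission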
HSP90 inh: inhibitors of HSP90 luciferase refolding in rabbit reticulocyte lysate | AID 1789 | luciferase refolding luminescence, 3 h | 0.91% of 290,000 active | inhibition, % at 5.6 µM;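 active = inhibition above the screen-wide mean plus 3 SD, computed separately per campaign, cut at about 16% in these data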;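 also: 0% = DMSO wells and 100% = 60 µM geldanamycin wells; inhibitors lower the luminescence because luciferase stays unfolded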
NS3 helicase inh: HCV NS3 helicase inhibition; 0.56% of 290,000 active; inhibition, % at 10.9 µM; NS3 helicase DNA unwinding, Cy5 molecular beacon fluorescence;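 active = inhibition above the mean of all tested compounds plus 3 SD, set per campaign, cut at about 35% in these data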;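 also: 0% = DMSO wells and 100% = thioflavine S control wells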
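test system = hepatitis C virus NS3 helicase domain fragment enzyme | reagent = annealed dual-labelled DNA beacon duplex, ATP-started | times = 1 h at 25 °C | detection = Cy5 fluorescence, 0 and 60 min reads | read-out basis = percent inhibition from t60/t0 fluorescence ratio | control set = DMSO and thioflavine S | replication = one well per compound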
Numbers without * were called inactive; . = no result shown; ! = not confirmed by another sample. This is a sample that favours compounds with a hit; in the whole collection about 3.9% have one here.

SMILES	HSF1 inhib	DNA FID counter	HSF-1 act	HCV core dimer	HSP90 inh	NS3 helicase inh
Cc1c(/C=N/NC(=O)c2ccc(Br)o2)cnn1C	21.2	-5.9	60.8*	-0.6	0.2	2.5
O=C(CCC(=O)N1CCN(S(=O)(=O)c2ccc(Cl)cc2)CC1)Nc1cccc(Br)c1	3.8	-20.2	1.8	8.6	1.2	-17.5
CC1=NN(c2ccccc2)C(=O)C1N=Nc1ccc(S(N)(=O)=O)cc1 (centres undefined)	-77.6*	-0.6	-80.3	-7.2	7.9	5.8
CN1CCN(S(=O)(=O)c2cccc(C(=O)N(Cc3nnc(-c4ccccc4Cl)o3)C3CC3)c2)CC1	5.9	10.9	9.6	-0.1	1.7	-20.8
COc1ccc(OC)c(Nc2cc(C(=O)NCCCN3CCOCC3)c3ccccc3n2)c1	-2.8	41.1*	5.0	-18.9	3.3	-48.7
CC(C)(C)c1cnnn1-c1cccc([N+](=O)[O-])c1	-2.0	3.1	-12.2	-1.2	1.5	9.9
COc1ccc(NC(=O)/C(C#N)=C\c2ccc(OCc3ccc(C(=O)O)cc3)c(OC)c2)cc1	10.1	-22.6	31.5	30.0	-0.8	-23.4
COc1ccc(-c2noc(CN(C)C(=O)Nc3ccccc3)n2)cc1	2.6	-4.7	8.7	12.2	-3.2	-4.9
O=S(=O)(Nc1cccc(-n2cnnn2)c1)c1cc(Cl)ccc1Cl	-88.0*	-13.8	-91.2	-3.4	1.9	7.1
CCOc1ccc(N(CC(=O)NC2CCCCC2)C(=O)CCC(=O)Nc2nc(C)cs2)cc1	-59.0*	-52.8	-59.8	11.1	-3.0	-7.2
COCCC(=O)N1CCC(Oc2ccc(C(=O)NCCc3cnn(C)c3)cc2)CC1	1.9	-24.2	4.9	-0.8	-4.1	9.8
COc1cc(C2CC(c3cccnc3)=NN2c2ccc(F)cc2)cc(OC)c1OC (centres undefined)	50.5	-6.5	64.8*	-0.8	-2.3	-8.3
CSc1ccccc1NC(=O)c1csc(C)c1	-7.5	-8.7	-7.0	-9.6	2.0	-1.7
COc1cc(OC)cc(C(=O)Nc2ccc3nc4n(c(=O)c3c2)CCCC4)c1	13.2	-24.1	29.4	0.8	4.5	-1.1
COc1ccc(N2CCN(C(=O)c3oc4ccccc4c3NC(=O)CCc3cc(OC)no3)CC2)cc1	0.8	-39.4	24.4	3.0	0.4	-16.5
CC(=O)OCCN1C(=O)c2cccc3cc([N+](=O)[O-])cc(c23)C1=O	-8.3	.	7.2	5.2	.	.
CCCNC(=O)C12CCC(C)(c3nc4cc(C)c(C)cc4nc31)C2(C)C (centres undefined)	.	-21.3	.	0.9	-1.9	-9.0
Cc1cc(Nc2cccc(Cl)c2)nc(-c2ccccc2O)n1	-70.5*	15.0	-77.4	4.5	-2.6	-21.0
COc1ccc(N2CCN(C(=O)CCS(=O)(=O)c3ccc4c(c3)CCN4C(=O)C3CC3)CC2)cc1	2.8	-60.9	-13.7	-37.7	1.0	21.9
CCCS(=O)(=O)N1CCC(C(=O)NCCCN(CC)c2cccc(C)c2)CC1	.	-4.9	.	-6.1	1.1	6.3
O=C(O)c1cccc(COc2ccc(CO)cc2Cl)c1	-90.8*	.	-92.8	-4.8	.	.
O=C(c1ccc([N+](=O)[O-])s1)N1CCN(c2cccc(Cl)c2)CC1	-51.5*	1.4	-59.4	4.0	7.4	3.9
Cc1ccnc(NC(c2ccsc2)c2ccc3ccc(C)nc3c2O)c1 (centres undefined)	-54.0*	-12.2	-66.5	-0.4	1.3	-5.6
CC(C)(C)c1cccc(/C=N/O)c1O	21.4	-1.0	65.6*	-3.4	-0.1	10.8
CCn1c(SCC(=O)O)nnc1-c1cc2c(C)nn(-c3ccccc3)c2s1	-4.4	-29.3	8.4	3.0	-0.5	7.0
SMILES	HSF1 inhib	DNA FID counter	HSF-1 act	HCV core dimer	HSP90 inh	NS3 helicase inh
CCCc1cc(C(=O)Nc2sc(C)c(C)c2C(=O)OCC)no1	.	6.2	.	.	-1.4	2.4
O=C(CCl)Nc1ccc(N=Nc2ccccc2)cc1	56.0	3.1	67.7*	.	2.3	-8.0
CCn1c(SC(C)C(=O)Nc2nccs2)nnc1-c1ccncc1 (centres undefined)	0.4	-14.7	-3.6	-1.9	-0.8	0.9
Cn1c(=O)[nH]c(=O)c2c1nc(NCc1ccccc1)n2Cc1ccc(F)cc1	-2.2	-18.5	-4.5	.	8.4	-17.4
Cc1cc(NC(=O)CSc2nc(-c3cccs3)cc(C(F)(F)F)n2)no1	-0.3	1.0	-7.1	1.0	2.6	-1.2
CCC(=O)Nc1cccc(C2=NOC3(C2)C[C@@H](C(N)=O)N(C(=O)CC)C3)c1 (some centres undefined)	-3.2	.	-6.2	-16.3	.	.
O=C(N/N=C/C=C/c1ccco1)c1ccccc1Cl	42.4	-19.0	68.8*	8.0	3.2	21.7
Cc1ccc(C)c(S(=O)(=O)c2c(N)n(/N=C/c3ccco3)c3nc4ccccc4nc23)c1	25.2	-12.3	52.0*	27.4	0.8	10.6
CCc1ccc(N2CC(C(=O)N/N=C/c3cc([N+](=O)[O-])ccc3O)CC2=O)cc1 (centres undefined)	-55.1*	-8.3	-58.0	0.1	-5.4	11.4
COc1cccc(NC(=O)c2csc3c2CCCC3)c1	23.7	-3.1	27.1	6.4	-3.4	-2.9
Cc1ccc(CSc2nc3ncccc3[nH]2)cc1	46.0	-5.3	76.9*	-7.4	13.5	1.5
O=C(O)CSc1nnnn1-c1ccc2c(c1)OCCO2	23.2	-1.0	70.1*	-0.7	5.1	1.6
N#CCCn1[nH]c(-c2ccccc2)cc1=O	19.6	-1.8	21.8	-3.5	31.4*	9.6
Cc1ccc(C(=O)N/N=C/c2ccc([N+](=O)[O-])s2)cc1	-69.5*	4.0	-72.2	-4.3	3.7	8.4
O=C(Cc1ccccc1)NC(=S)Nc1ccc2oc(-c3ccccc3)nc2c1	28.0	3.8	49.6	-0.4	1.9	3.8
Cc1ccc(S(=O)(=O)Nn2c(C)ccc2C)cc1	1.3	-1.2	-5.0	67.2*	2.2	7.2
COc1ccc(CCn2c(C)ccc2C)cc1OC	-0.3	-15.9	-7.2	47.4*	1.6	9.5
C/C=C/C=C\C(=O)Nc1cccc(C2=NOC3(C2)C[C@H](C(N)=O)N(C(=O)/C=C/C)C3)c1 (some centres undefined)	0.8	.	-3.9	48.1*	.	.
COc1ccc2oc(C(=O)Nc3ccc(N4CCOCC4)cc3)c(C)c2c1	-2.6	.	-5.9	86.2*	.	.
